Measurements taken from ChEMBL document CHEMBL2021821, “N-phosphonocarbonylpyrrolidine derivatives of guanine: a new class of bi-substrate inhibitors of human purine nucleoside phosphorylase” (J Med Chem, 2012).

Tests used:
[1] = biological target: T1, Purine nucleoside phosphorylase (Homo sapiens, UniProt P00491); test: Competitive inhibition of PNP in human PBMC using MSEG as substrate by Dixon-plot analysis
T1 sequence (P00491 whole entry): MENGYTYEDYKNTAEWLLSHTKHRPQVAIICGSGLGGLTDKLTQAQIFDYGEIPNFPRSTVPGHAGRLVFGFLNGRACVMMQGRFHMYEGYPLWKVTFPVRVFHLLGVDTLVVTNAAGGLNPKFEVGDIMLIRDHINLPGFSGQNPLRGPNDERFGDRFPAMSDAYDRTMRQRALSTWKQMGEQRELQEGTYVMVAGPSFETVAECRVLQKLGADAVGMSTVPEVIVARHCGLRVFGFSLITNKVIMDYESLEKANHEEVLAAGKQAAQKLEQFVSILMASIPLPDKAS

[2] = biological target: T1, Purine nucleoside phosphorylase; test: Competitive inhibition of human recombinant PNP using MSEG as substrate by Dixon-plot analysis
Outline: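 Human recombinant PNP. Assay mix was 50 mM Tris pH 7.5 with MESG at 40 or 80, constant 500 phosphate and inhibitor 0–500 nM. Enzyme addition started phosphorolysis, read at 360 nm for 5–7 min from initial rates. Ki was taken from Dixon plots (1/v vs [I]) over three independent measurements.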

[3] = biological target: T1, Purine nucleoside phosphorylase; test: Competitive inhibition of PNP in human Jurkat cells using MSEG as substrate by Dixon-plot analysis; assay type: cell-based
[4] = biological target: T1, Purine nucleoside phosphorylase; test: Competitive inhibition of PNP in human K562 cells using MSEG as substrate by Dixon-plot analysis; assay type: cell-based
[5] = biological target: T1, Purine nucleoside phosphorylase; test: Competitive inhibition of PNP in human DoHH2 cells using MSEG as substrate by Dixon-plot analysis; assay type: cell-based
[6] = biological target: T1, Purine nucleoside phosphorylase; test: Competitive inhibition of PNP in human MINO cells using MSEG as substrate by Dixon-plot analysis; assay type: cell-based
[7] = biological target: T1, Purine nucleoside phosphorylase; test: Competitive inhibition of PNP in human MC116 cells using MSEG as substrate by Dixon-plot analysis; assay type: cell-based
[8] = biological target: T1, Purine nucleoside phosphorylase; test: Competitive inhibition of PNP in human SU-DHL-1 cells using MSEG as substrate by Dixon-plot analysis; assay type: cell-based
[9] = biological target: T1, Purine nucleoside phosphorylase; test: Competitive inhibition of PNP in human RPMI8226 cells using MSEG as substrate by Dixon-plot analysis; assay type: cell-based, RPMI-8226
[10] = biological target: T1, Purine nucleoside phosphorylase; test: Competitive inhibition of PNP in human OPM2 cells using MSEG as substrate by Dixon-plot analysis; assay type: cell-based, OPM-2
[11] = biological target: T1, Purine nucleoside phosphorylase; test: Competitive inhibition of PNP in human HBL2 cells using MSEG as substrate by Dixon-plot analysis; assay type: cell-based
[12] = biological target: T1, Purine nucleoside phosphorylase; test: Competitive inhibition of PNP in human HBL2 tumor cells using MSEG as substrate by Dixon-plot analysis; assay type: cell-based
[13] = biological target: T1, Purine nucleoside phosphorylase; test: Competitive inhibition of PNP in human CML cells obtained from patients using MSEG as substrate by Dixon-plot analysis; assay type: cell-based
[14] = biological target: T1, Purine nucleoside phosphorylase; test: Competitive inhibition of PNP in human AML cells obtained from patients using MSEG as substrate by Dixon-plot analysis; assay type: cell-based
[15] = biological target: T1, Purine nucleoside phosphorylase; test: Inhibition of human recombinant PNP using MSEG as substrate preincubated with inhibitor within 10 to 20 mins measured after 5 mins by HPLC analysis
Outline: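 Recombinant human PNP (0.002 units) preincubated with inhibitor (0–250 nM) in 50 mM Tris pH 7.5 at 20 C for 0, 10 or 20 min. Then phosphate (final 500 µM) and MESG (final 20 µM) added; incubated 2 and 5 min at 25 C, aliquots quenched with HCl. MESG phosphorolysis measured by HPLC; activity expressed relative to no-inhibitor assays.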

Row | Compound | Ki [1] [nM] | Ki [2] [nM] | Ki [3] [nM] | Ki [4] [nM] | Ki [5] [nM] | Ki [6] [nM] | Ki [7] [nM] | Ki [8] [nM] | Ki [9] [nM] | Ki [10] [nM] | Ki [11] [nM] | Ki [12] [nM] | Ki [13] [nM] | Ki [14] [nM] | IC50 [15] [nM]
1 | Nc1nc2c(ncn2[C@H]2CCN(C(=O)P(=O)(O)O)C2)c(=O)[nH]1 | 20 | 25 | 16 | 60 | 50 | 30 | 50 | 38 | 50 | 78 | 98 | 100 | 77 | 60 | 
2 | Nc1nc2c(ncn2[C@@H]2CN(C(=O)P(=O)(O)O)C[C@@H]2O)c(=O)[nH]1 | 10 | 7 | 10 | 10 | 6 | 10 | 11 | 11 | 20 | 16 | 16 | 24 | 14 | 12 | 10
